Measured values as given in ChEMBL document CHEMBL1154137, “Monodictyochromes A and B, dimeric xanthone derivatives from the marine algicolous fungus Monodictys putredinis” (J Nat Prod, 2008).
Calls of active or inactive are those of the source. No cut-off for these calls is given here.

How the values were obtained:
Escherichia coli = assay: Antibacterial activity against Escherichia coli at 1 mg/ml by agar diffusion assay; format: functional, organism-based
Summary of the method: (§1)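 Agar diffusion assay with test solution at 1 mg/mL. Organisms: bacteria Bacillus megaterium and Escherichia coli; fungi Microbotryum violaceum, Eurotium rubrum and Mycotypha microspora; green microalga Chlorella fusca.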

[1] = Inhibition of CYP1A in beta-naphthoflavone-stimulated rat […] cells assessed as dealkylation of 3-cyano-7-ethoxycoumarin to 3-cyano-7-hydroxyciumarin; format: ADME, cell-based; conditions: for IC50: Rattus norvegicus; for Activity: rat
Summary of the method: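 Rat hepatoma H4IIE cells induced with β-naphthoflavone, then homogenised. CYP1A activity measured as dealkylation of 3-cyano-7-ethoxycoumarin to fluorescent 3-cyano-7-hydroxycoumarin, over a dose range. α-Naphthoflavone serves as positive control. IC50 is given as mean ± SD, n = 3.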

Priestia megaterium = assay: Antibacterial activity against Bacillus megaterium at 1 mg/ml by agar diffusion assay; format: functional, organism-based; summary of the method: as §1
Mycotypha microspora = assay: Antifungal activity against Mycotypha microspora at 1 mg/ml by agar diffusion assay; format: functional, organism-based; summary of the method: as §1
[Chlorella] fusca = Antialgal activity against Chlorella fusca at 1 mg/ml by agar diffusion assay; format: functional, organism-based; conditions: Scenedesmus fuscus; summary of the method: as §1
Aspergillus ruber = assay: Antifungal activity against Eurotium rubrum at 1 mg/ml by agar diffusion assay; format: functional, organism-based; summary of the method: as §1
[2] = Antioxidant activity assessed as AAPH radical scavenging activity at 1 uM; format: functional
Summary of the method: (§2)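 Oxygen radical absorbance capacity (ORAC) assay. AAPH generates peroxyl radicals, and trolox, the water-soluble vitamin E analogue, serves as reference. Compounds tested at 1 µM.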

Aromatase = target: T1, Aromatase (Homo sapiens, UniProt P11511); assay: Inhibition of human recombinant aromatase; conditions: for Activity: human
T1 sequence (P11511 whole entry): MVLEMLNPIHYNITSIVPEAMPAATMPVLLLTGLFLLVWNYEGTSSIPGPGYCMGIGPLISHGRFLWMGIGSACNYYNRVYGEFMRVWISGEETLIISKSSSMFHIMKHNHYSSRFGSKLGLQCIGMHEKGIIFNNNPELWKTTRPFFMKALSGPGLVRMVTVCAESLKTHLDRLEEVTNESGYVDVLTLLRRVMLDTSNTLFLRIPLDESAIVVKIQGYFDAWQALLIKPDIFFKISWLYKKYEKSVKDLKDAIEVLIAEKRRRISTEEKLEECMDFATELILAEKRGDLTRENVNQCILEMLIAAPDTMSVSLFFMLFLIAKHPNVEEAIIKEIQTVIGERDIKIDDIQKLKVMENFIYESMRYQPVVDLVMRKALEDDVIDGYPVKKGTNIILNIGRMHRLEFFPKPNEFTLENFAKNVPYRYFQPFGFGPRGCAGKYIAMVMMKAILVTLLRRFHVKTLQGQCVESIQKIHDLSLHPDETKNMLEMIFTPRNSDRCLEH
Summary of the method: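 Human recombinant CYP19 (aromatase) with O-benzylfluorescein benzyl ester (DBF) as substrate.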

Microbotryum violaceum = assay: Antifungal activity against Microbotryum violaceum at 1 mg/ml by agar diffusion assay; format: functional, organism-based; summary of the method: as §1
[3] = Antioxidant activity assessed as superoxide anion radical scavenging activity up to 50 uM; format: functional
Summary of the method: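 Superoxide anion radicals generated by xanthine oxidase oxidising hypoxanthine to uric acid. Scavenging tested at concentrations up to 50 µM.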

[4] = test system: Radical scavenging activity; assay: Antioxidant activity assessed as DPPH radical scavenging activity up to 250 uM; format: functional
[5] = target: Prostaglandin G/H synthase 1 (Homo sapiens) (UniProt P23219); assay: Inhibition of COX1 at 100 uM
Prostaglandin G/H synthase 1 (Homo sapiens), sequence (P23219 whole entry): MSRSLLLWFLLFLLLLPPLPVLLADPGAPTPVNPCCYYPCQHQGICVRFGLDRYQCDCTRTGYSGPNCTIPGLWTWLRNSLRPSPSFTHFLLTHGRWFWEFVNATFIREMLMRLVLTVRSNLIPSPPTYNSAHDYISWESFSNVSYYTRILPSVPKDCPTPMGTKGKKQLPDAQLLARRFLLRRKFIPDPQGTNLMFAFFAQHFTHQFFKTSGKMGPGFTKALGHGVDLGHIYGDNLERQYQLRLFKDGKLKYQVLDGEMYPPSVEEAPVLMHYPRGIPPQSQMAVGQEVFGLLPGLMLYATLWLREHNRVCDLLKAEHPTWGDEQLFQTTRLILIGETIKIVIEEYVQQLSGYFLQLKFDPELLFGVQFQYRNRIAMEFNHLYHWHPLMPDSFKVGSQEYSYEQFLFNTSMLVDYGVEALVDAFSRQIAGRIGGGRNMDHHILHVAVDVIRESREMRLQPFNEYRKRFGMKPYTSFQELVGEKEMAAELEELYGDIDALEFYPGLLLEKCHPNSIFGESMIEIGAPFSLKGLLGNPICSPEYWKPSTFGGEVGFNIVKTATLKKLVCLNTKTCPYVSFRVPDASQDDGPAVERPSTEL
Summary of the method: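 COX-1 enzymatic activity used as a marker of tumour promotion. Compounds tested at 100 µM.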

[6] = Cytotoxicity against mouse Hepa-1c1c7 cells by MTT assay; format: cell-based
[7] = target: T2, Quinone oxidoreductase (Mus musculus) (UniProt P47199); assay: Ratio of compound to sulforaphane level required to double NADPH-quinone reductase activity in mouse Hepa-1c1c7 cells; format: cell-based
T2 sequence (whole entry): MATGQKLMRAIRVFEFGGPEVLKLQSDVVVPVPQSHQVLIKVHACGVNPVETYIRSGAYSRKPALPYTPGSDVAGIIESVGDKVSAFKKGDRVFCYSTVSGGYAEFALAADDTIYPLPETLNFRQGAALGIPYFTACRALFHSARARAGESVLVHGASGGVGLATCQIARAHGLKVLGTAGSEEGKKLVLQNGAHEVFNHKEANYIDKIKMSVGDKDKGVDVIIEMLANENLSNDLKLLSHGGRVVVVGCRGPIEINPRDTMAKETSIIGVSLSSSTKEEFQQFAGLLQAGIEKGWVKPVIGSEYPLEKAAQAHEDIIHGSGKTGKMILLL

[8] = Antioxidant activity assessed as AAPH radical scavenging activity; format: functional; summary of the method: as §2

Row | IC50 [1] [µM] | Activity [1] | IC50 (Aromatase) [µM] | Activity (Aromatase) | inhibition [5] [%] | Ratio [7] | SMILES | Activity (Escherichia coli) | Activity (Priestia megaterium) | Activity (Mycotypha microspora) | Activity ([Chlorella] fusca) | Activity (Aspergillus ruber) | Activity [2] | Activity (Microbotryum violaceum) | Activity [3] | Activity [4] | IC50 [6] [µM] | Activity [8]
1 | 5.3 | Dose-dependent effect | 24.4 | Dose-dependent effect | < 50 | 100 | Cc1cc(O)c2c(c1-c1ccc3c(c1O)C(=O)C[C@](C)([C@@H]1OC(=O)C[C@@H]1C)O3)O[C@](C)([C@@H]1OC(=O)C[C@H]1O)CC2=O [MONODICTYOCHROMONE A] | inactive | inactive | inactive | inactive | inactive | Active | inactive | inactive | inactive | > 50 | 
2 |  |  |  |  |  |  | Cc1c(C)c2c(c(C)c1O)CCC(C)(C(=O)O)O2 (stereo not drawn) |  |  |  |  |  |  |  |  |  |  | Active
3 | 7.5 | Dose-dependent effect | 16.5 | Dose-dependent effect | < 50 | 100 | Cc1cc2c(c(O)c1-c1ccc3c(c1O)C(=O)C[C@](C)([C@@H]1OC(=O)C[C@@H]1C)O3)C(=O)C[C@@](C)([C@@H]1OC(=O)C[C@H]1O)O2 [MONODICTYOCHROMONE B] | inactive | inactive | inactive | inactive | inactive | Active | inactive | inactive | inactive | > 50 | 
